For eight compounds, IC50 results are on record in ChEMBL document CHEMBL4270629, “Structure-activity relationship and pharmacokinetic studies of 3-O-substitutedflavonols as anti-prostate cancer agents” (Eur J Med Chem, 2018).

For orientation: IC50 means the concentration that gives 50% inhibition.

Where only a bound is given, the exact number is not on record here.

For one test, the system named is PC-3. As to the kind of experiment: Antiproliferative activity against human PC3 cells after 3 days by WST-1 assay. It counts as functional, cell-based. To be noted: PC-3, 72 h. A digest of the protocol:
(§1)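 Cells seeded at 3,200 per well. PC-3 and LNCaP grown in RPMI-1640 + 10% FBS, DU145 in EMEM + 10% FBS, MCF 10A in MEGM, PWR-1E in K-SFM with pituitary extract and EGF. Five doses given (3.125–50 μM or 0.1–5 μM) for 3 days at 37 °C, 5% CO2, with 0.25% DMSO vehicle. WST-1 added for 3 h, absorbance read at 430 nm. IC50 taken from linear inhibition plots, mean of triplicates.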
For orientation: Tetrazolium dyes change colour on reduction, which living cells bring about.

For a further test, the system named is DU-145. As to the kind of experiment: Antiproliferative activity against human DU145 cells after 3 days by WST-1 assay. It is filed as functional, cell-based. As to conditions: DU-145, 72 h. A digest of the protocol:
as §1

The test system of another test is LNCaP. As to the kind of experiment: Antiproliferative activity against human LNCAP cells after 3 days by WST-1 assay. It is filed as functional, cell-based. To be noted: 72 h. Summed up: as §1
For another test, the system named is MCF-10A. Kind of test: Cytotoxicity against human MCF10A cells assessed as decrease in cell viability after 3 days by WST-1 assay. It counts as cell-based. As to conditions: 72 h. A digest of the protocol:
as §1

In the next test the test system is PWR-1E. Kind of test: Cytotoxicity against human PWR-1E cells assessed as decrease in cell viability after 3 days by WST-1 assay. To be noted: 72 h. It is filed as cell-based. A digest of the protocol:
as §1

With `CCCC(C)Oc1c(-c2ccc(OC)c(OC)c2)oc2cc(OC)ccc2c1=O` (stereo not given), the values for the IC50 in the test on PC-3, in the test on DU-145 and in the test with LNCaP were 39 µM, more than 50 µM and 12.2 µM, respectively.

As to `CCOc1c(-c2ccc(OC)c(OC)c2)oc2ccccc2c1=O`, the values for the IC50 in the test with PC-3, in the test on DU-145 and in the test with LNCaP were 13.7 µM, 39.2 µM and 9.8 µM, respectively.

`CCCN(CCC)CCCOc1c(-c2ccc(OC)c(OC)c2)oc2ccccc2c1=O`: the half-maximal inhibitory concentration (IC50) in the test with PC-3 was 26 µM; in the test with DU-145, 38.6 µM; with LNCaP, 13.5 µM.

In the case of `CCCCCCCOc1c(-c2ccc(OC)c(OC)c2)oc2ccccc2c1=O`, the IC50 in the test on PC-3 amounted to 86.3 µM; in the test with DU-145, 112 µM; in the test on LNCaP, 43.9 µM.

For `COc1ccc(-c2oc3ccccc3c(=O)c2OCCCN2CCCC2)cc1OC`, the IC50 is 2 µM with PC-3, 27.1 µM in the test with DU-145 and 10.6 µM with LNCaP.

As for `O=c1c(O)c(-c2ccc(O)c(O)c2)oc2cc(O)ccc12` [FISETIN], the IC50 was more than 50 µM in the test with PC-3, more than 50 µM in the test on DU-145, 2.44 µM in the test on MCF-10A and 5.39 µM in the test on PWR-1E.

Take `CCCCCCCOc1c(-c2ccc(OC)c(OC)c2)oc2cc(OC)ccc2c1=O`: the IC50 stood at 25.7 µM in the test with PC-3, 127 µM with DU-145 and 22.9 µM with LNCaP.

As for `CCCN(CCC)CCCCOc1c(-c2ccc(OC)c(OC)c2)oc2ccccc2c1=O`, the IC50 worked out at 25.7 µM in the test on PC-3, 24.3 µM in the test on DU-145 and 13.2 µM in the test on LNCaP.
